Test results taken from ChEMBL document CHEMBL5107962, “Covalent sortase A inhibitor ML346 prevents Staphylococcus aureus infection of Galleria mellonella” (RSC Med Chem, 2022).
Active and inactive are the calls of the source. No cut-off for these calls is given here.

Key:
Staphylococcus aureus [1] = test: Antibiofilm activity against wild type Staphylococcus aureus Newman assessed as reduction in biofilm biomass at 25 to 200 uM incubated for 18 hrs by crystal violet staining based microplate reader analysis; assay type: functional, organism-based; details: dose 25-200 µM
Procedure, shortened: (§1)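 S. aureus overnight culture diluted 1:1000 in TSB with inhibitor, grown static at 37 °C for 18 h. Wells rinsed with PBS, fixed with methanol 10 min, stained with 0.1% crystal violet 15 min. Stain dissolved in 33% acetic acid and A600 read. Three independent experiments, mean ± SEM.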

[2] = system: Sortase A (Staphylococcus aureus), Q9S446 [UNDEFINED MUTATION]; test: (§2) Irreversible inhibition of recombinant Staphylococcus aureus sortase A deltaN24 expressed in Escherichia coli BL21(DE3) cells using Abz-LPATG-Dnp as substrate assessed as maximum inactivation rate constant preincubated for 60 mins followed by substrate addition and measured every 1 min for 15 mins by fluorescence intensity based assay; details: time 75.0 min
Procedure, shortened: (§3)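 Variable inhibitor concentrations incubated with SaSrtAΔN24 or SpSrtAΔN81 for different times, followed by FRET enzyme kinetics with Abz-LPATG-Dnp. kobs fitted as kinact × [I]/(KI + [I]) to give kinact and KI.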

[3] = Toxicity in Galleria mellonella larvae assessed as survivability measured after 120 hrs
Procedure, shortened: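 G. mellonella larvae (2-2.5 cm, creamy), starved 24 h, injected with 10 µL compound in vehicle (5% DMSO, 20% PEG300, 75% PBS with 6.6% solutol HS-15). Kept at 37 °C; survival and appearance recorded over 120 h with photography. Three independent experiments.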

Staphylococcus aureus [4] = test: […] activity against compound pretreated wild type Staphylococcus aureus Newman infected in Galleria mellonella larvae assessed as pathogenicity by measuring melanization after 24 hrs of bacterial injection; assay type: functional, organism-based
Procedure, shortened: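 S. aureus diluted 1:1000 with or without compound and grown to A600 1.0. 10 µL of a 1 × 10^7 CFU mL-1 PBS suspension injected into the last proleg of starved larvae, held at 37 °C. Larvae chilled on ice and photographed at 24 h to score melanization. ΔsrtA strain used as control.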

Streptococcus pyogenes = test: as §2, with “Streptococcus pyogenes” for “Staphylococcus aureus”, “deltaN81” for “deltaN24”, “Kinact/Ki ratio” for “maximum inactivation rate constant”; details: time 75.0 min; procedure, shortened: as §3
Procathepsin L = Procathepsin L (Homo sapiens, UniProt P07711); test: Inhibition of cathepsin L (unknown origin) using Cbz-Phe-Arg-AMC as substrate at 20 uM preincubated for 5 mins followed by substrate addition and measured after 10 mins by fluorometric assay; details: time 15.0 min
Sequence of Procathepsin L (P07711 114-333 limits assumed): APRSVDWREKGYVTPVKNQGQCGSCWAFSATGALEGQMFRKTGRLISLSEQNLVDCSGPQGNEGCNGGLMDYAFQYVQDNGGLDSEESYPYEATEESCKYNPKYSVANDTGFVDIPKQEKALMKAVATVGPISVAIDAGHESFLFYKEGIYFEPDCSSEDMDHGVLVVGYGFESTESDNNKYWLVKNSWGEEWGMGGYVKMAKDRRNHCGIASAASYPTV
Procedure, shortened: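 Cbz-Phe-Arg-AMC added (40 µM for B, 80 µM for L) and fluorescence read at ex 380/em 460 nm over 10 min. E64 at 6.25 nM as control. Triplicates, two experiments.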

Staphylococcus aureus [5] = test: Antibiofilm activity against methicillin-resistant Staphylococcus aureus USA300 assessed as reduction in biofilm biomass at 25 to 200 uM incubated for 18 hrs by crystal violet staining based microplate reader analysis; assay type: functional, organism-based; details: dose 25-200 µM; procedure, shortened: as §1
Sortase A [6] = molecular target: T1, Sortase A (Staphylococcus aureus, UniProt Q9S446); test: Irreversible inhibition of recombinant Staphylococcus aureus sortase A deltaN24 expressed in Escherichia coli BL21(DE3) cells using Abz-LPATG-Dnp as substrate preincubated for 10 mins followed by substrate addition and measured every 1 min for 15 mins by FRET-based assay
Procedure, shortened: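 SaSrtAΔN24 preincubated with compound for 10, 20, 40 or 60 min before FRET IC50 determination with Abz-LPATG-Dnp in Tris pH 7.5, NaCl, CaCl2 buffer.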

Staphylococcus aureus [7] = test: Anti-virulence activity against Staphylococcus aureus USA300 assessed as decrease in SpA display on cell envelope by Western blot analysis; assay type: functional, organism-based; details: dose 25-200 µM, DDE = dose-dependent effect
Procedure, shortened: (§4)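 S. aureus overnight culture diluted 1:1000 in TSB and grown with inhibitor until A600 3.0. Washed cells treated with 10 µg mL-1 lysostaphin in PBS for 15 min at 37 °C. Supernatant (cell-wall anchored proteins) run on SDS-PAGE and immunoblotted for SpA, with ClpP as loading control. Three independent experiments.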

Staphylococcus aureus [8] = test: Anti-virulence activity against Staphylococcus aureus Newman harbouring deltasrtA mutant assessed as decrease in cell-wall anchored SpA level at 25 to 200 uM by FITC-labelled human IgG based […]; assay type: functional, organism-based; details: dose 25-200 µM
Procedure, shortened: (§5)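 S. aureus grown in TSB (1:1000 dilution) with inhibitor until A600 1.0. Washed cells incubated with FITC-labelled human IgG in PBS for 30 min at room temperature in the dark, rinsed, and read by fluorescence. Three technical replicates, three independent experiments. Mean ± SEM, unpaired two-tailed Student's t test (n = 3).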

Staphylococcus aureus [9] = test: Anti-virulence activity against Staphylococcus aureus USA300 assessed as decrease in cell-wall anchored SpA level at 25 to 200 uM by FITC-labelled human IgG based […]; assay type: functional, organism-based; details: dose 25-200 µM; procedure, shortened: as §5
[10] = system: Sortase A (Staphylococcus aureus), Q9S446 [UNDEFINED MUTATION]; test: Irreversible inhibition of recombinant Staphylococcus aureus sortase A deltaN24 expressed in Escherichia coli BL21(DE3) cells assessed as thermal stabilization by measuring change in melting temperature incubated for 15 mins by Nano DSF assay
Procedure, shortened: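 40 µg SaSrtAΔN24 (wild type or C184A) in 100 µL 50 mM Tris-HCl pH 9.0, 150 mM NaCl, 5 mM CaCl2 incubated with compound for 15 min at room temperature, then centrifuged. Label-free nanoDSF read at 330/350 nm while ramping 30–90 °C at 2 °C per min. Tm taken from the first derivative of the ratio.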

[11] = as §2, with “Streptococcus pyogenes” for “Staphylococcus aureus”, “deltaN81” for “deltaN24”, “as” for “as maximum”, “inactivation” for “inactivation rate”; procedure, shortened: as §3
Sortase A [12] = molecular target: T1, Sortase A; test: as §2, with “as” for “as maximum”, “inactivation” for “inactivation rate”; procedure, shortened: as §3
Staphylococcus aureus [13] = test: Anti-virulence activity against Staphylococcus aureus Newman assessed as decrease in SpA display on cell envelope at 25 to 200 uM by Western blot analysis; assay type: functional, organism-based; details: dose 25-200 µM; procedure, shortened: as §4
[14] = Inhibition of recombinant Streptococcus pyogenes sortase A deltaN81 transpeptidation expressed in Escherichia coli BL21 (DE3) cells using IsdA64 to 323 as substrate preincubated for 20 mins followed by substrate addition and measured after 1.5 hrs by SDS-PAGE-based assay
Procedure, shortened: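 SrtA (200 µg mL-1) preincubated with inhibitor (1–50 µM) for 20 min at room temperature in Tris pH 7.5, NaCl, CaCl2 buffer. IsdA64-323 (300 µg mL-1 final) and 3 mM (Gly)3 added, incubated at 37 °C for 1.5 h, then run on 12% SDS-PAGE. IC50 from band quantification of precursor and mature product. Two independent experiments.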

Staphylococcus aureus [15] = test: Anti-infectivity against Staphylococcus aureus Newman infected in Galleria mellonella larvae assessed as survival rate at 25 mg/kg and measured after 120 hrs; assay type: functional
Procedure, shortened: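 G. mellonella larvae (2-2.5 cm, creamy), starved 24 h at room temperature. S. aureus grown in TSB to A600 1.0, washed and resuspended in PBS, premixed with compound in vehicle (5% DMSO, 20% PEG300, 75% PBS with 6.6% solutol HS-15). Injected into last proleg at about 1 × 10^6 CFU/larva (Newman) or 1 × 10^7 CFU/larva (USA300). Groups of 15 kept at 37 °C, survival recorded 120 h, Mantel–Cox test.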

In the case of `COc1ccc(/C=C/C=C2C(=O)NC(=O)NC2=O)cc1`, the Activity (Staphylococcus aureus [1]) is reported as “Active”, the Kinact [2] is reported as 0.185 min⁻¹ and the Activity [3] is reported as “Non-Toxic”. For the same compound, the Activity (Staphylococcus aureus [4]) was “Active”, the Ratio (Streptococcus pyogenes) was 0.064 µM⁻¹ min⁻¹ and the inhibition (Procathepsin L) was “Active”. The Activity (Staphylococcus aureus [5]) was “Active”, the IC50 (Sortase A [6]) was 1100 nM and the Activity (Staphylococcus aureus [7]) was “Dde”. For the same compound, the Activity (Staphylococcus aureus [8]) was “Active”, the Activity (Staphylococcus aureus [9]) was “Active” and the ΔTm [10] was 4.1 °C. The Ki [11] was 686 nM, the Ki (Sortase A [12]) was 2450 nM and the Activity (Staphylococcus aureus [13]) was “Active”. It also gave an IC50 [14] of 5880 nM and an Activity (Staphylococcus aureus [15]) of 46.7%.
